The source of these data is ChEMBL document CHEMBL3351625, “Ethyl 2-(benzylidene)-7-methyl-3-oxo-2,3-dihydro-5H-thiazolo[3,2-a]pyrimidine-6-carboxylate analogues as a new scaffold for protein kinase casein kinase 2 inhibitor” (Bioorg Med Chem, 2014).

As a reminder, the pKi is −log10 of the Ki, conventionally taken in molar units. A word on the pIC50: it is −log10 of the IC50, conventionally taken in molar units.

pIC50, pKi: −log10 of the molar value. Active and inactive are the calls of the source. The rule behind the calls is not given here.

Assay [1] deals with HepG2. In words: Cytotoxicity against human HepG2 cells assessed as cell viability at 10 uM after 24 hrs by MTT assay. Format: functional, cell-based. Summed up:
(§1)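 AGS and HepG2 kept in Modified Eagle's Medium with serum and antibiotics at 37 °C, 5% CO2. Seeded at 1 × 10⁴ cells/well and grown 24 h, then exposed for 24 h. MTT at 4 mg/mL final for 2 h, formazan dissolved in DMSO, A570. Quadruplicate.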
On the technique in general: Formazan colour is commonly taken as a measure of viable cells.

A further assay relates to Hep 3B2. In words: Cytotoxicity against human Hep3B cells assessed as cell viability at 10 uM after 24 hrs by MTT assay. The class given is functional, cell-based. Summed up:
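Hep3B kept in Dulbecco's Modified Eagle's Medium with serum and antibiotics at 37 °C, 5% CO2. Seeded at 1 × 10⁴ cells/well and grown 24 h, then exposed for 24 h. MTT at 4 mg/mL final for 2 h, DMSO solubilisation, A570. Quadruplicate.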

For assay [2], the system named is MKN-28. Nature of the assay: Cytotoxicity against human MKN28 cells assessed as cell viability at 10 uM after 24 hrs by MTT assay. Format: functional, cell-based. In short, it runs like this: (§2)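 Lines from Korea Cell Line Bank, kept in RPMI1640 with serum and penicillin/streptomycin at 37 °C, 5% CO2. Seeded at 1 × 10⁴ cells/well and grown 24 h, then exposed to the inhibitor for 24 h. MTT added at 4 mg/mL final for 2 h, formazan taken up in DMSO, absorbance read at 570 nm. Run in quadruplicate.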

In assay [3] the test system is TE-2. Nature of the assay: Cytotoxicity against GFP-tagged human TE2 cells assessed as cell viability at 10 uM after 24 hrs by MTT assay. Format: functional, cell-based. Summed up: (§3)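 Esophageal TE2 cells stably carrying GFP or CK2α were plated at 1 × 10⁴ cells/well and grown 24 h. They were then exposed for 24 h, given MTT at 4 mg/mL final for 2 h, formazan dissolved in DMSO, absorbance at 570 nm.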

Assay [4] concerns MKN-1. Nature of the assay: Induction of apoptosis in TRAIL-resistant human MKN1 cells assessed as cell death at 10 uM after 24 hrs and subsequently treated with TRAIL 200 ng/ml for 2 hr by Annexin-V-FLUOS staining. The class given is functional, cell-based. Summed up:
(§4)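 Cells were left untreated or pretreated with the inhibitor at 10 µM for 24 h, then exposed to TRAIL (200 ng/mL) for 2 h. They were then washed with PBS and stained with Annexin-V-FLUOS/propidium iodide for 15 min. Apoptotic cells were counted by fluorescence microscopy. Viability was assessed in parallel by MTT. Data are given as mean ± SD.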

Another assay has as its system MKN-45. In words: Cytotoxicity against human MKN45 cells assessed as cell viability at 10 uM after 24 hrs by MTT assay. Format: functional, cell-based. Summed up:
as §2

Assay [5] deals with MKN-1. Nature of the assay: Cytotoxicity against human MKN1 cells assessed as cell viability at 10 uM after 24 hrs by MTT assay. The class given is functional, cell-based. In short, it runs like this:
as §2

In assay [6] the test system is TE-2. Nature of the assay: Cytotoxicity against human TE2 cells expressing CK2 assessed as cell viability at 10 uM after 24 hrs by MTT assay. Format: functional, cell-based. In short, it runs like this:
as §3

Assay [7] has as its system SK-HEP1. In words: Cytotoxicity against human SKHEP1 cells assessed as cell viability at 10 uM after 24 hrs by MTT assay. Format: functional, cell-based.
For assay [8], the system named is AGS. In words: Induction of apoptosis in TRAIL-resistant human AGS cells assessed as cell death at 10 uM after 24 hrs and subsequently treated with TRAIL 200 ng/ml for 2 hr by Annexin-V-FLUOS staining. The class given is functional, cell-based. Summed up: as §4
Assay [9] concerns the target Casein kinase II subunit alpha (Homo sapiens) (UniProt P68400). Nature of the assay: Inhibition of recombinant human CK2alpha assessed as inhibition of phosphorylation of GST-CS at 10 uM by Coomassie brilliant blue staining based autoradiography.
Assay [10] deals with SNU739. In words: Cytotoxicity against human SNU739 cells assessed as cell viability at 10 uM after 24 hrs by MTT assay.
In assay [11] the test system is SNU739. In words: Induction of apoptosis in TRAIL-resistant human SNU739 cells assessed as cell death at 10 uM after 24 hrs and subsequently treated with TRAIL 200 ng/ml for 2 hr by Annexin-V-FLUOS staining. The class given is functional, cell-based. In short, it runs like this:
as §4

For assay [12], the target named is Casein kinase II (Homo sapiens) (UniProt P67870+P68400+P19784). Nature of the assay: (§5) Inhibition of human CK2 assessed as residual activity by KinaseProfiler assay. The class given is protein-complex assay.
Another assay deals with SNU878. In words: Cytotoxicity against human SNU878 cells assessed as cell viability at 10 uM after 24 hrs by MTT assay. The class given is functional, cell-based. Summed up:
as §2

The subject of the next assay is SNU668. Nature of the assay: Cytotoxicity against human SNU668 cells assessed as cell viability at 10 uM after 24 hrs by MTT assay. The class given is functional, cell-based. Summed up:
as §2

In the next assay the test system is SNU761. Nature of the assay: Cytotoxicity against human SNU761 cells assessed as cell viability at 10 uM after 24 hrs by MTT assay. Format: functional, cell-based. In short, it runs like this:
as §2

In assay [13] the target is T1, Casein kinase II (Homo sapiens, UniProt P19784+P67870+P68400). In words: Competitive inhibition of human CK2 assessed as competitive with respect to ATP. The class given is protein-complex assay.
The test system of another assay is NCI-N87. Nature of the assay: Cytotoxicity against human NCI-N87 cells assessed as cell viability at 10 uM after 24 hrs by MTT assay. The class given is functional, cell-based. In short, it runs like this:
as §2

The subject of assay [14] is AGS. In words: Cytotoxicity against human AGS cells assessed as cell viability at 10 uM after 24 hrs by MTT assay. Format: functional, cell-based. Summed up: as §1
For assay [15], the target named is Casein kinase II subunit alpha (Homo sapiens) (UniProt P68400). Nature of the assay: Inhibition of recombinant human CK2alpha assessed as inhibition of phosphorylation of GST-CS by Coomassie brilliant blue staining based autoradiography.
Assay [16] has as its system MKN-28. Nature of the assay: Induction of apoptosis in TRAIL-resistant human MKN28 cells assessed as cell death at 10 uM after 24 hrs and subsequently treated with TRAIL 200 ng/ml for 2 hr by Annexin-V-FLUOS staining. Format: functional, cell-based. Summed up:
as §4

The test system of assay [17] is HepG2. In words: Induction of apoptosis in TRAIL-resistant human HepG2 cells assessed as cell death at 10 uM after 24 hrs and subsequently treated with TRAIL 200 ng/ml for 2 hr by Annexin-V-FLUOS staining. The class given is functional, cell-based. Summed up: as §4
The test system of another assay is SNU484. In words: Cytotoxicity against human SNU484 cells assessed as cell viability at 10 uM after 24 hrs by MTT assay. Format: functional, cell-based. In short, it runs like this:
as §2

The subject of assay [18] is SK-HEP1. Nature of the assay: Induction of apoptosis in TRAIL-resistant human SKHEP1 cells assessed as cell death at 10 uM after 24 hrs and subsequently treated with TRAIL 200 ng/ml for 2 hr by Annexin-V-FLUOS staining. Format: functional, cell-based. In short, it runs like this:
as §4

Assay [19] concerns the target T1, Casein kinase II. Described as §5. Format: protein-complex assay.

For the compound `CCOC(=O)C1=C(C)N=c2s/c(=C\c3ccc(O)c(O)c3)c(=O)n2C1c1ccc(Cl)cc1` (configuration not stated), the outcome with HepG2 [1], in the assay with Hep 3B2, in the assay on MKN-28 [2], in the assay with TE-2 [3], in the assay with MKN-1 [4] and in the assay with MKN-45 was Active. Besides, the result in the assay with MKN-1 [5], in the assay on TE-2 [6], in the assay with SK-HEP1 [7], with AGS [8], in the assay on SNU739 [10] and in the assay on SNU739 [11] was Active. For the same compound, the result (in [12]; in the assay with SNU878; in the assay on SNU668; in the assay with SNU761; in the assay on NCI-N87; in the assay on AGS [14]) was Active. Besides, the result in the assay with MKN-28 [16], with HepG2 [17], in the assay on SNU484 and in the assay on SK-HEP1 [18] was Active. Also, the inhibition result in assay [9] and in [15] was “Active” each time. The negative logarithm of the Ki (pKi) on Casein kinase II [13] was 6.11.

As to `CCOC(=O)C1=C(C)N=c2s/c(=C\c3cc(O)c(O)c(O)c3)c(=O)n2C1c1ccc(Cl)cc1` (configuration not stated), the inhibition entry in assay [9] was “Active”. The pIC50 at Casein kinase II [19] was 5.06.

With `Brc1c(Br)c(Br)c2[nH]nnc2c1Br`, the result in the assay on HepG2 [1], in the assay on Hep 3B2, with MKN-28 [2], in the assay on TE-2 [3], with MKN-45 and in the assay with MKN-1 [5] was Active. In addition, the result in the assay on TE-2 [6], in the assay with SK-HEP1 [7], in the assay with SNU739 [10], with SNU878, in the assay on SNU668 and with SNU761 was Active. Also, the outcome in the assay with NCI-N87, in the assay with AGS [14] and in the assay on SNU484 was Active.
